# Assay outcomes (PubChem)
# RPL19A-GFP yeast = alters RPL19A-GFP fluorescence in TOR pathway yeast screen; AID 2025; 0.3% of 330,000 active; percent response vs DMSO, % at 10 µM; S. cerevisiae RPL19A-GFP strain, flow cytometry, 3 h; active compounds read low;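 active = percent response vs DMSO below 50%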;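 also: median channel GFP fluorescence of the barcoded RPL19A-GFP strain; ratio of sample median GFP to plate DMSO average so 100% = DMSO; lower means less RPL19A-GFP as with rapamycin TOR inhibition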
# MEP2 TOR yeast = alters MEP2-GFP fluorescence in TOR pathway yeast screen; S. cerevisiae MEP2-GFP strain, flow cytometry GFP, 3 h; 100% = DMSO control level; GFP response vs DMSO, % at 10 µM; 0.51% of 330,000 active; AID 2016;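 active = GFP response versus DMSO above a set limit, roughly screen mean plus 3 SD, cut at about 180% in these data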;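 also: median GFP fluorescence of the barcode-gated MEP2-GFP cells per well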
# CIT2-GFP yeast = yeast TOR pathway CIT2-GFP modulation; GFP response vs DMSO, % at 10 µM; S. cerevisiae CIT2-GFP strain, flow cytometry, 3 h; 100 means same as DMSO wells; 0.065% of 320,000 active; AID 2029;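 active = GFP response relative to DMSO above a set limit, near the screen mean plus 3 SD, cut at about 150% in these data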;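 also: ratio of well median GFP fluorescence to mean of DMSO wells on the plate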
# AGP1 TOR yeast = alters AGP1-GFP fluorescence in TOR pathway yeast screen | GFP response vs DMSO, % at 10 µM | 0.02% of 320,000 active | AID 2066 | S. cerevisiae AGP1-GFP multiplex flow cytometry, 3 h; GFP as percent of DMSO wells;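 active = GFP response relative to DMSO above a set limit, near screen average plus 3 SD, cut at about 150% in these data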;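 also: median GFP channel fluorescence of the gated AGP1 strain per well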
# LAP4-GFP MLPCN = modulators of TOR pathway LAP4-GFP in S. cerevisiae | S. cerevisiae LAP4-GFP multiplex, flow cytometry GFP, 3 h; median GFP as percent of DMSO wells | GFP response vs DMSO, % at 10 µM | 0.34% of 320,000 active | AID 2023;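 active = GFP response vs DMSO above a set limit, about the screen mean plus 3 SD, cut at about 150% in these data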
# T cell HTS = T cell immune modulation candidate; 0.068% of 330,000 active; response (vesicle binding), % at 7 µM; 2C CD8+ T cell-vesicle binding, flow cytometry; active compounds read low; AID 2052;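 active = response, share of CD8 T cells binding vesicles, and their 90th percentile fluorescence all below set limits, cut at about 80% in these data, passing the limit was not always enough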;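 also: values below 100% mean blocked vesicle binding to the CD8+ T cells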
#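 Test system: purified 2C TCR transgenic mouse naive CD8+ T cells. Probe or stimulus: QL9-peptide-loaded Drosophila micro-vesicles bearing Ld, ICAM-1 and B7-1. Incubation: binding step 1.5 h, 37 °C, antibody labelling 20 min, ice. Measured by: flow cytometry of vesicle-bound cells.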
# LAP4-GFP pick2 = second confirmation of modulators of TOR reporter LAP4-GFP in yeast; shares compounds with LAP4-GFP MLPCN; S. cerevisiae LAP4-GFP strain, flow cytometry GFP, 3 h; GFP response vs DMSO, % at 10 µM; 20% of 590 active;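 active = GFP signal as percent of the solvent control above about 150%, meaning raised reporter expression, limit read from the data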;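 also: ratio of well median GFP fluorescence to plate DMSO mean so 100% = DMSO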
# MEP2 cherry2 = yeast MEP2-GFP modulation, second cherry pick; shares compounds with LAP4-GFP MLPCN; S. cerevisiae MEP2-GFP strain, flow cytometry GFP, 3 h; 10% of 590 active; GFP response vs DMSO, % at 10 µM;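 active = GFP signal above 150% of the solvent control wells, that is a rise of more than half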;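 also: median channel GFP fluorescence of all gated yeast cells per well; ratio of median GFP to plate DMSO average so 100% = DMSO level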
# RPL19A GFP CP2 = reconfirmed modulator of RPL19A-GFP TOR reporter in yeast | S. cerevisiae RPL19A-GFP strain, flow cytometry GFP, 3 h; active compounds read low; 100% means same as DMSO wells | 3% of 590 active | GFP response vs DMSO, % at 10 µM | shares compounds with LAP4-GFP MLPCN;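 active = under 65% GFP response relative to DMSO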;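 also: median GFP channel fluorescence per well over the all cells gate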
# CIT2 GFP CP2 = reconfirmed modulator of CIT2-GFP TOR reporter in yeast | shares compounds with LAP4-GFP MLPCN | S. cerevisiae CIT2-GFP strain, flow cytometry GFP, 3 h; DMSO control wells read 100% | GFP response vs DMSO, % at 10 µM | 8% of 590 active | AID 2624;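 active = GFP response vs DMSO above about 150%, limit read from the data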;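 also: median green fluorescence per well over all gated yeast cells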
# AGP1-GFP pick2 = reconfirmed modulator of AGP1-GFP TOR reporter in yeast; shares compounds with LAP4-GFP MLPCN; S. cerevisiae AGP1-GFP strain, flow cytometry GFP, 3 h; percent response vs DMSO, % at 10 µM; 590 tested, under 10 active;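 active = over 150 percent of DMSO response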;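 also: median GFP channel fluorescence over all cells without mother daughter split; sample median GFP divided by mean DMSO control so 100% equals DMSO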
# s288c autofluor = compound is autofluorescent in yeast s288c cells. 610 tested, under 10 active. shares compounds with LAP4-GFP MLPCN. S. cerevisiae s288c, 520 nm autofluorescence, flow cytometry, 3 h; active compounds read high; zero means same as solvent-only cells. fluorescence change (kMESF span) at 33 µM;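 active = fluorescence span over the dose series, or activity score, above about 33, limit read from the data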
# Yeast autofl DR = yeast s288c autofluorescence artifact in dose response; shares compounds with LAP4-GFP MLPCN; S. cerevisiae s288c parental, compound autofluorescence, flow cytometry, 3 h; fluorescence change (span) at 33 µM; 110 tested, under 10 active; AID 488829;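 active = fluorescence change span, or the activity score built from it, above 25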
# TORC1 bypass = wildtype yeast growth loss with TORC1 bypass cells unaffected; shares compounds with LAP4-GFP MLPCN; S. cerevisiae BY4741 spot growth rating, 48-72 h; active compounds read low; 120 tested, under 10 active; growth rating (0-3) at 30 µM;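 active = growth rating at most 1 for wild type yeast while the TORC1 bypass strain still grows fully, rated 3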
# An asterisk follows results filed as active; . = not tested or not shown. Sampled rows, rich in hits. Any-hit rate of the full collection: about 0.96%.
SMILES,RPL19A-GFP yeast,MEP2 TOR yeast,CIT2-GFP yeast,AGP1 TOR yeast,LAP4-GFP MLPCN,T cell HTS,LAP4-GFP pick2,MEP2 cherry2,RPL19A GFP CP2,CIT2 GFP CP2,AGP1-GFP pick2,s288c autofluor,others
Fc1cccc(Nc2ncnc3c2cnn3-c2ccccc2)c1,91,99,69,93,157*,880,133,103,87,86,88,0,
CCc1c(C)nc(SCC(=O)N2CCCCC2CC)[nH]c1=O (configuration not stated),97,100,98,106,99,190,.,.,.,.,.,.,
c1ccc(CNc2cnccn2)cc1,97,98,98,97,98,217,.,.,.,.,.,.,
S=c1[nH]nc(-c2ccco2)n1/N=C/c1ccc(Cl)cc1Cl,101,216*,102,99,120,320,102,100,99,99,94,.,
Cc1ccc(N2C(=O)c3cccc4c([N+](=O)[O-])ccc(c34)C2=O)c2cccnc12,100,104,92,89,116,140,.,.,.,.,.,.,
CCOc1ccc(C(C)=O)cc1N1C(=O)C2C3C=CC(O3)C2C1=O (configuration not stated),98,84,87,78,203*,388,.,.,.,.,.,0.51,
C/C(=N\NS(=O)(=O)c1ccc([N+](=O)[O-])cc1)c1ccc(NC(=O)c2ccco2)cc1,52,154,83,75,90,0,103,98,101,99,99,.,
Fc1ccc(Nc2nc(-c3cccnc3)cs2)cc1,59,149,92,74,102,455,100,102,102,100,97,.,
Cc1nn(C)cc1S(=O)(=O)N1CCN(c2cccc(Cl)c2)CC1,104,102,109,105,99,290,.,.,.,.,.,.,
O=C1Nc2ccccc2/C1=C\C(=O)c1ccccc1,80,91,80,85,226*,235,.,.,.,.,.,0.4,
COC(=O)CCS(=O)(=O)c1nc(-c2ccccc2)cc(C(F)(F)F)n1,101,183*,102,149,156*,488,.,.,.,.,.,1,Yeast autofl DR=0.08;TORC1 bypass=3
CCOC(=O)C1CCN(S(=O)(=O)c2cccc(-c3cn4cc(Cl)ccc4n3)c2)CC1,90,93,85,91,90,277,.,.,.,.,.,.,
COC(=O)C1=C(N)OC2=C(C(=O)CCC2)C1c1cccnc1 (configuration not stated),96,98,86,101,100,294,.,.,.,.,.,.,
OCCC#Cc1c(-c2ccsc2)sc2ccccc12,86,99,96,88,159*,807,108,119,90,104,99,.,
